Assays:
Format in all cases: functional
Candida albicans = test: Antifungal activity against Candida albicans ATCC 2091 assessed as diameter of inhibition zone at 1 mg/ml after 48 hrs by cup diffusion method (reference value: 22 mm); conditions: ATCC 2091, 48 h, read-out: DIZ
Staphylococcus aureus = test: Antibacterial activity against Staphylococcus aureus ATCC 6538P assessed as diameter of inhibition zone at 1 mg/ml after 24 hrs by cup diffusion method (reference value: 15 mm); conditions: read-out: DIZ
MDA-MB-468 = test: Cytotoxicity against human MDA-MB-468 cells
Method in brief: (§1)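 Five-dose in vitro screen on the full sixty human tumour cell line panel. Three response parameters derived per cell line: GI50, TGI and LC50, given in μM.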

MDA-MB-231 = test: Cytotoxicity against human MDA-MB-231 cells; method in brief: as §1
Hs-578T [1] = test: Cytotoxicity against human Hs578T cells
MCF7 = test: Cytotoxicity against human MCF7 cells; method in brief: as §1
DU-145 = test: Cytotoxicity against human DU145 cells
PC-3 [2] = test: Cytotoxicity against human PC3 cells; method in brief: as §1
UO-31 [3] = test: Cytotoxicity against human UO31 cells
Method in brief: (§2)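 Five-dose in vitro screen across the full sixty-cell human tumour line panel. Three response parameters were derived from the dose-response data: GI50, TGI and LC50, expressed in μM/l.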

TK-10 = test: Cytotoxicity against human TK10 cells; method in brief: as §2
SN12C = test: Cytotoxicity against human SN12C cells; method in brief: as §1
CAKI-1 [4] = test: Cytotoxicity against human Caki1 cells
SK-OV-3 = test: Cytotoxicity against human SKOV3 cells; method in brief: as §1
786-0 = test: Cytotoxicity against human 786-0 cells
UACC-62 = test: Cytotoxicity against human UACC62 cells; method in brief: as §2
Malme-3M [5] = test: Cytotoxicity against human MALME-3M cells
M14 = test: Cytotoxicity against human M14 cells
SNB-19 = test: Cytotoxicity against human SNB19 cells; method in brief: as §1
SF-539 = test: Cytotoxicity against human SF539 cells; method in brief: as §1
SF-268 = test: Cytotoxicity against human SF268 cells; method in brief: as §1
HT-29 = test: Cytotoxicity against human HT-29 cells
KM12 = test: Cytotoxicity against human KM12 cells
HCT-116 = test: Cytotoxicity against human HCT116 cells
NCI-H460 = test: Cytotoxicity against human NCI-H460 cells; method in brief: as §1
NCI-H23 = test: Cytotoxicity against human NCI-H23 cells; method in brief: as §1
HOP-62 [6] = test: Cytotoxicity against human HOP62 cells
HOP-92 = test: Cytotoxicity against human HOP92 cells
[7] = Cytotoxicity against human EKVX cells
SR = test: Cytotoxicity against human SR cells; method in brief: as §1
A549 = test: Cytotoxicity against human A549/ATCC cells
CCRF-CEM = test: Cytotoxicity against human CCRF-CEM cells
HL-60(TB) = test: Cytotoxicity against human HL-60(TB) cells
Method in brief: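 Run in the sixty human tumour cell line panel. The primary screen reports percent growth of treated cells, expressed as percentage growth inhibition. Compounds meeting the threshold inhibition criteria go on to the full-panel 5-dose assay, which gives three response parameters (GI50, TGI, LC50) in μM.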

T47D = test: Cytotoxicity against human T47D cells assessed as growth inhibition at 10 uM; conditions: read-out: GI
Method in brief: (§3)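 Single-dose screen on human tumour cell lines. Growth of treated cells is expressed as percent of untreated growth, plotted as a mean graph, and reported as percent growth inhibition.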

Hs-578T [8] = test: Cytotoxicity against human Hs578T cells assessed as growth inhibition at 10 uM; conditions: read-out: GI
PC-3 [9] = test: Cytotoxicity against human PC3 cells assessed as growth inhibition at 10 uM; conditions: read-out: GI; method in brief: as §3
UO-31 [10] = test: Cytotoxicity against human UO31 cells assessed as growth inhibition at 10 uM; conditions: read-out: GI
Method in brief: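 Single-dose screen in a sixty-cell human tumour line panel; percent growth of treated cells relative to untreated was read and reported as percentage growth inhibition, shown as a mean graph. Compounds meeting the threshold inhibition criteria went on to five-dose testing.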

RXF 393 = test: Cytotoxicity against human RXF393 cells assessed as growth inhibition at 10 uM; conditions: read-out: GI; method in brief: as §3
CAKI-1 [11] = test: Cytotoxicity against human Caki1 cells assessed as growth inhibition at 10 uM; conditions: read-out: GI
ACHN = test: Cytotoxicity against human ACHN cells assessed as growth inhibition at 10 uM; conditions: read-out: GI
Malme-3M [12] = test: Cytotoxicity against human MALME-3M cells assessed as growth inhibition at 10 uM; conditions: read-out: GI
NCI-H522 = test: Cytotoxicity against human NCI-H522 cells assessed as growth inhibition at 10 uM; conditions: read-out: GI; method in brief: as §3
HOP-62 [13] = test: Cytotoxicity against human HOP62 cells assessed as growth inhibition at 10 uM; conditions: read-out: GI
[14] = read-out: LC50 (the source's name)

`N#Cc1c(-c2ccccc2)nc(SCC2CO2)nc1N1CCOCC1` (configuration not stated) showed a zone of inhibition at 1000 µg/mL (Candida albicans) of 22 mm, a zone of inhibition at 1000 µg/mL (Staphylococcus aureus) of 15 mm and a GI50 (MDA-MB-468) of 4.82 µM. For the same molecule, the TGI (MDA-MB-468) was over 100 µM, the CC50 (MDA-MB-468; [14]) was over 100 µM and the GI50 (MDA-MB-231) was 10 µM. It also gave a TGI (MDA-MB-231) of over 100 µM, a CC50 (MDA-MB-231; [14]) of over 100 µM and a GI50 (Hs-578T [1]) of 1150 nM. It also gave a TGI (Hs-578T [1]) of 6.09 µM, a CC50 (Hs-578T [1]; [14]) of over 100 µM and a GI50 (MCF7) of 3.92 µM. The TGI (MCF7) was over 100 µM, the CC50 (MCF7; [14]) was over 100 µM and the GI50 (DU-145) was 13.4 µM. It also gave a TGI (DU-145) of over 100 µM, a CC50 (DU-145; [14]) of over 100 µM and a GI50 (PC-3 [2]) of 22.1 µM. It also gave a TGI (PC-3 [2]) of over 100 µM, a CC50 (PC-3 [2]; [14]) of over 100 µM and a GI50 (UO-31 [3]) of 7.57 µM. For the same molecule, the TGI (UO-31 [3]) was over 100 µM, the CC50 (UO-31 [3]; [14]) was over 100 µM and the GI50 (TK-10) was 4.63 µM. The TGI (TK-10) was over 100 µM, the CC50 (TK-10; [14]) was over 100 µM and the GI50 (SN12C) was 16.4 µM. The TGI (SN12C) was over 100 µM, the CC50 (SN12C; [14]) was over 100 µM and the GI50 (CAKI-1 [4]) was 635 nM. For the same molecule, the TGI (CAKI-1 [4]) was 31.4 µM, the CC50 (CAKI-1 [4]; [14]) was over 100 µM and the GI50 (SK-OV-3) was 14.1 µM. For the same molecule, the TGI (SK-OV-3) was 75.2 µM, the CC50 (SK-OV-3; [14]) was over 100 µM and the GI50 (786-0) was 2700 nM. The TGI (786-0) was 21.3 µM, the CC50 (786-0; [14]) was over 100 µM and the GI50 (UACC-62) was 3.12 µM. The TGI (UACC-62) was 75.5 µM, the CC50 (UACC-62; [14]) was over 100 µM and the GI50 (Malme-3M [5]) was 2560 nM. It also gave a TGI (Malme-3M [5]) of over 100 µM, a CC50 (Malme-3M [5]; [14]) of over 100 µM and a GI50 (M14) of 11.9 µM. It also gave a TGI (M14) of over 100 µM, a CC50 (M14; [14]) of over 100 µM and a GI50 (SNB-19) of 84.5 µM. For the same molecule, the TGI (SNB-19) was over 100 µM, the CC50 (SNB-19; [14]) was over 100 µM and the GI50 (SF-539) was 19.8 µM. For the same molecule, the TGI (SF-539) was over 100 µM, the CC50 (SF-539; [14]) was over 100 µM and the GI50 (SF-268) was 13 µM. For the same molecule, the TGI (SF-268) was over 100 µM, the CC50 (SF-268; [14]) was over 100 µM and the GI50 (HT-29) was 36.8 µM. It also gave a TGI (HT-29) of over 100 µM, a CC50 (HT-29; [14]) of over 100 µM and a GI50 (KM12) of 27.1 µM. It also gave a TGI (KM12) of over 100 µM, a CC50 (KM12; [14]) of over 100 µM and a GI50 (HCT-116) of 18.4 µM. For the same molecule, the TGI (HCT-116) was over 100 µM, the CC50 (HCT-116; [14]) was over 100 µM and the GI50 (NCI-H460) was 10.3 µM. The TGI (NCI-H460) was over 100 µM, the CC50 (NCI-H460; [14]) was over 100 µM and the GI50 (NCI-H23) was 4.48 µM. The TGI (NCI-H23) was over 100 µM, the CC50 (NCI-H23; [14]) was over 100 µM and the GI50 (HOP-62 [6]) was 4.34 µM. It also gave a TGI (HOP-62 [6]) of 75.3 µM, a CC50 (HOP-62 [6]; [14]) of over 100 µM and a GI50 (HOP-92) of 2440 nM. It also gave a TGI (HOP-92) of 8.7 µM, a CC50 (HOP-92; [14]) of over 100 µM and a GI50 [7] of 3.65 µM. For the same molecule, the TGI [7] was over 100 µM, the CC50 [7, 14] was over 100 µM and the GI50 (SR) was 33.3 µM. The TGI (SR) was over 100 µM, the CC50 (SR; [14]) was over 100 µM and the GI50 (A549) was 27.9 µM. The TGI (A549) was over 100 µM, the CC50 (A549; [14]) was over 100 µM and the GI50 (CCRF-CEM) was over 100 µM. For the same molecule, the TGI (CCRF-CEM) was over 100 µM, the CC50 (CCRF-CEM; [14]) was over 100 µM and the GI50 (HL-60(TB)) was 34.1 µM. For the same molecule, the TGI (HL-60(TB)) was over 100 µM, the CC50 (HL-60(TB); [14]) was over 100 µM and the inhibition of growth at 10 µM (T47D) was 84.6%. For the same molecule, the inhibition of growth at 10 µM (Hs-578T [8]) was 50%, the inhibition of growth at 10 µM (PC-3 [9]) was 63.9% and the inhibition of growth at 10 µM (UO-31 [10]) was 70.5%. For the same molecule, the inhibition of growth at 10 µM (RXF 393) was 68.5%, the inhibition of growth at 10 µM (CAKI-1 [11]) was 61.4% and the inhibition of growth at 10 µM (ACHN) was 40.8%. The inhibition of growth at 10 µM (Malme-3M [12]) was 74.3%, the inhibition of growth at 10 µM (NCI-H522) was 42.1% and the inhibition of growth at 10 µM (HOP-62 [13]) was 45.7%.
